Experimental findings from ChEMBL document CHEMBL4425109, “Optimization of Cyclic Plasmin Inhibitors: From Benzamidines to Benzylamines” (J Med Chem, 2016) are described below.

Series [1] relates to Plasma. Nature of the series: Inhibition of TF/Ca2+-induced clotting in human plasma after 40 mins. In kind it is cell-free. In short, it runs like this:
(§1)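 Clotting was triggered in citrated human plasma at 37 °C by tissue factor (stock 1/500 in assay) plus CaCl2 (12.5 mM in assay), with tPA 12.3 nM present. Inhibitor was tested at 10–200 nM after 5 min preincubation of reagents at 37 °C. Clot formation was followed as the rapid initial OD405 rise to a plateau, read over 40 min.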

The target in series [2] is Trypsin (Homo sapiens, UniProt P07477+P07478+P35030). Nature of the series: Inhibition of trypsin (unknown origin). In kind it is protein assay. The method, boiled down:
(§2)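 Porcine trypsin, 30 pM final, with substrate Mes-DArg-Gly-Arg-AMC (KM 8.3 μM). Buffer was 50 mM Tris·HCl pH 8.0 containing 154 mM NaCl, at room temperature. Reaction was started by enzyme and fluorescence read at ex 355 / em 460 nm. Ki was obtained from Dixon plots, mean of at least two measurements.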

The target of series [3] is T1, Plasminogen (Homo sapiens, UniProt P00747). Nature of the series: Binding affinity to human plasmin assessed as slow binding constant in presence of Mes-DArg-Phe-Arg-AMC after 20 mins by Dixon plot analysis.
Target sequence in this assay (P00747 97-580 limits assumed): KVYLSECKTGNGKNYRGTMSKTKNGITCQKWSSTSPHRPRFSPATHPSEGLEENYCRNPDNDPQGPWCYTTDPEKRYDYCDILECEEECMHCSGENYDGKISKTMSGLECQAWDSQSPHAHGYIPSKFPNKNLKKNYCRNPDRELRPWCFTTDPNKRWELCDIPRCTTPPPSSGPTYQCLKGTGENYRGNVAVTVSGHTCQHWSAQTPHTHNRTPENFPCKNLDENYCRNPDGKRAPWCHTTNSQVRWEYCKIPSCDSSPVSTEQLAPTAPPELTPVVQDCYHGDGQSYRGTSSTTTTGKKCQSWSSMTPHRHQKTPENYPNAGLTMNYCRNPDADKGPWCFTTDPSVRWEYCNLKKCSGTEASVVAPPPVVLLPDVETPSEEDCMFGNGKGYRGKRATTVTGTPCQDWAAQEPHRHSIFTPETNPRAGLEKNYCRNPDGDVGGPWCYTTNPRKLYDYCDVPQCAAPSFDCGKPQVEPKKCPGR
Target sequence in this assay (P00747 581-810 limits assumed): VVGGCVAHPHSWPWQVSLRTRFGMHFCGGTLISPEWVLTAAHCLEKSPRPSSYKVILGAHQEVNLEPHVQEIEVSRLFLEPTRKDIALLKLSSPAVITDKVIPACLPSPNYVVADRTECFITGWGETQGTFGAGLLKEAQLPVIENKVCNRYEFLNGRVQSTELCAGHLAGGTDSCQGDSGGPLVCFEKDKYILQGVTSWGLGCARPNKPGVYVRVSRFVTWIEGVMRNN
In the next series the target is Prothrombin (Bos taurus, UniProt P00735). Nature of the series: Inhibition of bovine thrombin using Tos-Gly-Pro-Arg-AMC as substrate by Dixon plot analysis. In short, it runs like this:
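Bovine thrombin at 31 pM in assay, KM 5.4 μM for the substrate. Run at room temperature in 50 mM Tris·HCl pH 8.0 with 154 mM NaCl. Fluorescence read at ex 355 / em 460 nm, reaction started by enzyme addition. Ki from Dixon plots, average of at least two measurements.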

The test system of series [4] is Plasma. The experiment in a line: Inhibition of TF/Ca2+-induced clotting in human plasma at 10 to 200 nM after 40 mins. The class given is cell-free. The settings on record: 0.2 µM. In short, it runs like this:
as §1

Series [5] concerns the target T1, Plasminogen. Nature of the series: Inhibition of human plasmin using Mes-DSer(Bzl)-Phe-Arg-AMC as substrate by Dixon plot analysis.
Target sequence in this assay (P00747 97-580 limits assumed): as the sequence (P00747 97-580 limits assumed) above
Target sequence in this assay (P00747 581-810 limits assumed): as the sequence (P00747 581-810 limits assumed) above
A further series deals with Coagulation factor X (Homo sapiens, UniProt P00742). The experiment in a line: Inhibition of human f10a using Mes-DArg-Pro-Arg-AMC as substrate by Dixon plot analysis. The method, boiled down:
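Human factor Xa, 97 pM in assay, in 50 mM Tris·HCl pH 8.0 with 154 mM NaCl at room temperature. Fluorogenic substrate Mes-DArg-Pro-Arg-AMC (KM 28 μM), read at ex 355 / em 460 nm after starting with enzyme. Ki was taken from Dixon plots and averaged over at least two measurements.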

In series [6] the test system is Plasma. Nature of the series: Potency index, ratio of aprotinin IC50 to compound IC50 for inhibition of tPA-induced plasmin formation in human plasma. The class given is functional.
Series [7] has as its target Trypsin (Sus scrofa, UniProt P00761). The experiment in a line: Inhibition of porcine trypsin using Mes-DArg-Gly-Arg-AMC as substrate by Dixon plot analysis. In short, it runs like this:
as §2

For series [8], the system named is Plasma. Nature of the series: Antifibrinolytic activity in human plasma assessed as inhibition of tPA-induced plasmin formation after 40 mins. In kind it is functional, cell-free. The method, boiled down: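 Citrated human plasma at 37 °C with CaCl2 (12.5 mM in assay), tissue factor (stock 1/500 in assay) and tPA (12.3 nM in assay). Inhibitor dilutions, from 10 mM DMSO stocks diluted in 0.9% NaCl, were preincubated 5 min at 37 °C with these reagents, then started with prewarmed plasma. OD405 was read over 40 min.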

The target in another series is Plasma kallikrein (Homo sapiens, UniProt P03952). Nature of the series: Inhibition of human plasma kallikrein using Mes-DArg-Pro-Arg-AMC as substrate by Dixon plot analysis. The method, boiled down:
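Human plasma kallikrein (112 pM final) was assayed at room temperature in Tris·HCl 50 mM pH 8.0 with NaCl 154 mM. Mes-DArg-Pro-Arg-AMC served as substrate (KM 39 μM). Fluorescence was read at ex 355 / em 460 nm, with reactions started by enzyme.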

Series [9] has as its target Vitamin K-dependent protein C (Homo sapiens, UniProt P04070). The experiment in a line: Inhibition of human activated Protein C using Mes-DArg-Pro-Arg-AMC as substrate by Dixon plot analysis. The method, boiled down: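 Human aPC, 293 pM final. Run at room temperature in 50 mM Tris·HCl pH 8.0 with 154 mM NaCl. Substrate Mes-DArg-Pro-Arg-AMC, KM 26 μM. Fluorescence was read at ex 355 / em 460 nm, with reaction started by enzyme. Ki came from Dixon plots, mean of at least two measurements.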

Series [10] addresses T1, Plasminogen. Nature of the series: Inhibition of human plasmin.
Target sequence in this assay (P00747 whole entry, looked up): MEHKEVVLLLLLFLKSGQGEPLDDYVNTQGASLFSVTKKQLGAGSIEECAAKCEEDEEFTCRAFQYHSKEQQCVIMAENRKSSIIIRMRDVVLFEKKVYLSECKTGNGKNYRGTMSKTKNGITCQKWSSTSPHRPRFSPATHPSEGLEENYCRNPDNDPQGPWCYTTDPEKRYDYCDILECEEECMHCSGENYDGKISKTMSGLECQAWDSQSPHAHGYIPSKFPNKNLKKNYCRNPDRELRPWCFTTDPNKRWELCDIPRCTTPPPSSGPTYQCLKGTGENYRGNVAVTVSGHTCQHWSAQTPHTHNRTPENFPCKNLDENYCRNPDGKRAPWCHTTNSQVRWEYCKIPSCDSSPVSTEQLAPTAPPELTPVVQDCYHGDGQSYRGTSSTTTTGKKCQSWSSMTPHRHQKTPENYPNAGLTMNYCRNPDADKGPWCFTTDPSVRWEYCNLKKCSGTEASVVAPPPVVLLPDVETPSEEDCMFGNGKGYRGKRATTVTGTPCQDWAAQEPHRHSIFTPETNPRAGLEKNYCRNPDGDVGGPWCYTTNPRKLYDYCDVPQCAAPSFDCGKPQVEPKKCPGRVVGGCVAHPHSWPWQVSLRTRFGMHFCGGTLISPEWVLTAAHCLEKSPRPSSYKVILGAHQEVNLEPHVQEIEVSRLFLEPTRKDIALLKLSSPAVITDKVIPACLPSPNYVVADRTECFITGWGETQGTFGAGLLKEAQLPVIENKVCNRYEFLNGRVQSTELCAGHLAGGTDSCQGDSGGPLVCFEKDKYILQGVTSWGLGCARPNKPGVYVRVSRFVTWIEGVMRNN

Some results are limits rather than exact numbers.

Chain of Plasma kallikrein (P03952 20-390 limits assumed): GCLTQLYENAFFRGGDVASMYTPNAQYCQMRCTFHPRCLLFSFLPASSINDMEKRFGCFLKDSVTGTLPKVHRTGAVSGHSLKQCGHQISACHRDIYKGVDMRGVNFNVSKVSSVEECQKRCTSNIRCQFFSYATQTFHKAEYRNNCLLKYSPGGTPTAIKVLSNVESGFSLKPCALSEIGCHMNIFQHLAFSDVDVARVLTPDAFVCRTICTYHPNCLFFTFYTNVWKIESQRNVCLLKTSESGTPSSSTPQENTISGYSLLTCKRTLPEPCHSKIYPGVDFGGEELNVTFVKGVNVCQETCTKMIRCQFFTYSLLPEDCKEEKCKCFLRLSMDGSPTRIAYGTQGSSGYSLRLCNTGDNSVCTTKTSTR
Chain of Plasma kallikrein (P03952 391-638 limits assumed): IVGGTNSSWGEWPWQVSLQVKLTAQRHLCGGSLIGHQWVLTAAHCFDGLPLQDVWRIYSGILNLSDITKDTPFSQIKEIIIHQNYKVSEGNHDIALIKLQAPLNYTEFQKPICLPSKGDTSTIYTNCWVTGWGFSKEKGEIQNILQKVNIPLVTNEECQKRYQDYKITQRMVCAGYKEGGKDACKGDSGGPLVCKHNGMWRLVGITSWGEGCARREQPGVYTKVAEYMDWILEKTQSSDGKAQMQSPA
Chain of Trypsin (Sus scrofa, UniProt P00761) (P00761 whole entry): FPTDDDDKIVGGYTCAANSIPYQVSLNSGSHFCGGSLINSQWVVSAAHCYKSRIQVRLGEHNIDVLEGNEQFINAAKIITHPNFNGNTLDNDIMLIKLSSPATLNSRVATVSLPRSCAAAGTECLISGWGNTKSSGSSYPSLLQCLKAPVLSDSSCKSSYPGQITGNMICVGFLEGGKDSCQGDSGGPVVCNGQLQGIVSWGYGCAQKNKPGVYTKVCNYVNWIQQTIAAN
Chain of Coagulation factor X (P00742 41-179 limits assumed): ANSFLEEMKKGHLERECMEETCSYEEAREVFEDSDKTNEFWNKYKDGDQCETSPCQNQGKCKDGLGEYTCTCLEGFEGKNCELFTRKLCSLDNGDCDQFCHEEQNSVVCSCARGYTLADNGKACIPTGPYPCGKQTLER
Chain of Coagulation factor X (P00742 235-488 limits assumed): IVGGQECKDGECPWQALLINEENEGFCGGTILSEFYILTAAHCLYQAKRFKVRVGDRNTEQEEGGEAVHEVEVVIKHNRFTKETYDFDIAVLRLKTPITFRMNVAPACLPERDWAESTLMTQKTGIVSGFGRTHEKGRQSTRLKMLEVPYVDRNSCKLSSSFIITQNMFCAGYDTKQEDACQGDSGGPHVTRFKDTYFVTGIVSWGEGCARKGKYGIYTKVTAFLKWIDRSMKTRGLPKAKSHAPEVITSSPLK
Chain of Vitamin K-dependent protein C (P04070 43-197 limits assumed): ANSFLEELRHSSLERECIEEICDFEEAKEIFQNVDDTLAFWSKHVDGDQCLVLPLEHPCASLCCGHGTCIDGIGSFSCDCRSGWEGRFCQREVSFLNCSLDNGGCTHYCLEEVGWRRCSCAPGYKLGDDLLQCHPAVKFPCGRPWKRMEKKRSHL
Chain of Vitamin K-dependent protein C (P04070 212-461 limits assumed): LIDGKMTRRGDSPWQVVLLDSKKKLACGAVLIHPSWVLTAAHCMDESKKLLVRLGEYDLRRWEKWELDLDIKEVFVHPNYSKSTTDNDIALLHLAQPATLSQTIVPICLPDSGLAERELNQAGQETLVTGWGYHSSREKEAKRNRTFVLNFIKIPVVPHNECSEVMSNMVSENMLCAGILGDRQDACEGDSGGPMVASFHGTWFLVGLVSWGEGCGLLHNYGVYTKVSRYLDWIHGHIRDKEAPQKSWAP

By Ki is commonly meant a dissociation constant, usually derived from enzyme kinetics or from competition with a known ligand. `N=C(N)c1ccc(CNC(=O)[C@H](Cc2cccc(CN)c2)NC(=O)[C@@H](CCCc2ccccc2)NS(=O)(=O)Cc2cccc(C(=O)O)c2)cc1`: in the series with Plasma [1], the Activity entry is on record as “Toxic”. Besides, the Ki on Trypsin [2] turned out to be 3.6 nM.

The term IC50 denotes the point on the concentration scale where inhibition reaches its midpoint. As to `NCc1ccc(CNC(=O)[C@@H]2Cc3ccc(cc3)NC(=O)CCN3CCN(CCC(=O)Nc4ccc(cc4)C[C@@H](NS(=O)(=O)c4ccccc4)C(=O)N2)CC3)cc1.O=C(O)C(F)(F)F.O=C(O)C(F)(F)F.O=C(O)C(F)(F)F`, the Ki was 0.54 nM on Plasminogen [3]; 36900 nM at Prothrombin; 0.56 nM at Plasminogen [5]; above 100000 nM on Coagulation factor X; 1540 nM on Trypsin [7]; 48700 nM at Plasma kallikrein. Moreover, the Ki in [9] was above 100000 nM. Further, the Activity result in the series with Plasma [4] is on record as “Non-Toxic”. Moreover, the “Ratio IC50” value in the series on Plasma [6] came out at 3. In the series on Plasma [8], the half-maximal inhibitory concentration (IC50) came to 81 nM.

`CC(C)(C)OC[C@@H](NS(=O)(=O)Cc1ccccc1)C(=O)NCC(=O)NCc1ccc(C(=N)N)cc1` showed a Ki on Plasminogen [10] of 7700 nM.
